The results in this text go back to ChEMBL document CHEMBL4371059 (J Med Chem, 2019).

Active and inactive are the calls of the source. No cut-off for these calls is given here.

Broadly, the inhibition is the relative decrease from the control value, in per cent. In general, Ki refers to the dissociation constant of the complex between target and ligand, obtained from inhibition or displacement.

The target of test [1] is T1, Sigma intracellular receptor 2 (Rattus norvegicus) (UniProt Q5U3Y7).
T1 sequence (whole entry): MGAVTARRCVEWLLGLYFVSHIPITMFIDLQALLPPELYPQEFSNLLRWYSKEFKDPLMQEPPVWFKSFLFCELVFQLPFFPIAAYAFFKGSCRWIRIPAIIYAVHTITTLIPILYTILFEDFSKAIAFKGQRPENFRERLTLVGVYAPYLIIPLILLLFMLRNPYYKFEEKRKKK
Nature of the test: Displacement of [3H]DTG from sigma2 receptor in rat liver membranes at 1 uM after 120 mins by scintillation counting method relative to control. It counts as cell membranes. In general terms: Displacement assays read how much labelled ligand stays bound in the presence of the test substance.

Test [2] concerns the target T2, Sigma intracellular receptor 2 (Rattus norvegicus, UniProt Q5U3Y7).
T2 sequence (Q5U3Y7 whole entry): T1 sequence (whole entry)
Nature of the test: Displacement of [3H]DTG from sigma2 receptor in rat liver membranes after 120 mins by scintillation counting method. It counts as cell membranes.

The subject of test [3] is Dendritic cell. Nature of the test: Anti-inflammatory activity in PMA/ionomycin-stimulated human PBMC-derived dendritic cells assessed as reduction in IFNgamma production at 5 ug/ml treated for 48 hrs starting from 12 hrs post PMA/ionomycin stimulation by flow cytometry. Type of test: functional, cell-based. Put shortly: (§1)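 PBMC were prepared from heparinized blood of healthy donors by Ficoll gradient, and DC or T cells were negatively enriched with magnetic kits. Cells were activated 12 h with PMA (5 ng/ml) plus ionomycin (500 ng/ml), then cultured 48 h with compound or PBS. Flow cytometry was gated on HLA-DR⁺CD11c⁺ for DC and CD3⁺ for T cells, with intracellular IFN-γ; n=3 donors.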

In test [4] the test system is T-cell. Nature of the test: Anti-inflammatory activity in PMA/ionomycin-stimulated human PBMC-derived T cells assessed as reduction in IFNgamma production at 5 ug/ml treated for 48 hrs starting from 12 hrs post PMA/ionomycin stimulation by flow cytometry. It counts as functional, cell-based. Put shortly:
as §1
On the technique in general: In flow cytometry, cells or beads pass a laser one at a time.

Test [5] relates to T-cell. The experiment in a line: Immunomodulatory activity in PMA/ionomycin-stimulated human PBMC-derived T cells assessed as increase in IL-10 production at 5 ug/ml treated for 48 hrs starting from 12 hrs post PMA/ionomycin stimulation. Type of test: functional, cell-based. The procedure, abridged:
(§2)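 Human PBMC-derived cells from healthy donors were activated with PMA (5 ng/ml) plus ionomycin (500 ng/ml), then cultured with compound or PBS. Cytokines were quantified in the culture supernatants; n=3 donors.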

Test [6] deals with Dendritic cell. Nature of the test: Immunomodulatory activity in PMA/ionomycin-stimulated human PBMC-derived dendritic cells assessed as increase in IL-10 production at 5 ug/ml treated for 48 hrs starting from 12 hrs post PMA/ionomycin stimulation. Type of test: functional, cell-based. Put shortly:
as §2

Test [7] concerns Dendritic cell. The experiment in a line: Anti-inflammatory activity in PMA/ionomycin-stimulated C57BL/6 mouse bone marrow derived dendritic cells assessed as reduction in IFNgamma production at 5 ug/ml treated for 48 hrs starting from 12 hrs post PMA/ionomycin stimulation by flow cytometry. It counts as functional, cell-based. The procedure, abridged:
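Bone marrow from tibias and femurs was cultured 9 days with GM-CSF (150 U/ml) and IL-4 (75 U/ml). From day 7 to day 9, cells were stimulated with PMA (5 ng/ml) plus ionomycin (500 ng/ml) with or without compound. On day 9, cells were gated on MHC-II⁺CD11c⁺ and stained for intracellular IFN-γ; n=5 mice.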

Test [8] relates to T-cell. Nature of the test: Anti-inflammatory activity in PMA/ionomycin-stimulated C57BL/6 mouse T cells assessed as reduction in IFNgamma production at 5 ug/ml treated for 48 hrs starting from 12 hrs post PMA/ionomycin stimulation by flow cytometry. It counts as functional, cell-based. Put shortly:
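Total T cells were isolated from wild-type mouse lymph nodes with a Pan T cell kit. Cells were activated 12 h with PMA (5 ng/ml) plus ionomycin (500 ng/ml), then cultured 48 h with compound or PBS. Analysis was by flow cytometry gated on CD3, with intracellular IFN-γ after permeabilization; n=5 mice.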

Test [9] deals with T-cell. Nature of the test: Immunomodulatory activity in PMA/ionomycin-stimulated C57BL/6 mouse T cells assessed as increase in IL-10 production at 5 ug/ml treated for 48 hrs starting from 12 hrs post PMA/ionomycin stimulation. Type of test: functional, cell-based. Put shortly: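 Mouse lymph-node T cells were activated 12 h with PMA (5 ng/ml) plus ionomycin (500 ng/ml), then cultured 48 h with compound or PBS. Secreted cytokines were measured in the culture supernatants; n=5 mice per group.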

Test [10] has as its system Dendritic cell. Nature of the test: Immunomodulatory activity in PMA/ionomycin-stimulated C57BL/6 mouse bone marrow derived dendritic cells assessed as increase in IL-10 production at 5 ug/ml treated for 48 hrs starting from 12 hrs post PMA/ionomycin stimulation. It counts as functional, cell-based.
The subject of test [11] is T-cell. Nature of the test: Inhibition of PMA/ionomycin-stimulated C57BL/6 mouse T cells activation assessed as CD44-positive cells at 5 ug/ml treated for 48 hrs starting from 12 hrs post PMA/ionomycin stimulation by flow cytometry (reference value: 9.6%). It counts as functional. Details: scale not given: the % may be the effect or the level left.
In test [12] the test system is T-cell. The experiment in a line: Inhibition of PMA/ionomycin-stimulated C57BL/6 mouse T cells activation assessed as CD69-positive cells at 5 ug/ml treated for 48 hrs starting from 12 hrs post PMA/ionomycin stimulation by flow cytometry (reference value: 37.2%). It counts as functional. Details: scale not given: the % may be the effect or the level left.
The test system of test [13] is Mus musculus. The experiment in a line: Anti-inflammatory activity against C57BL/6 mouse model of MOG-induced autoimmune encephalomyelitis assessed as inhibition of development of clinical symptoms at 100 uL of 20 uM solution administered ip starting from day 1 post immunization and measured 9 to 16 days post Mycobacterium tuberculosis H37Ra/MOG immunization. Type of test: functional, organism-based. Put shortly: (§3)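 C57BL/6 wild-type mice, 8–12 weeks old, were kept under SPF conditions and immunized with MOG peptide. From day 1 after immunization they received a daily ip injection of 100 µl of a 20 µM solution; controls received PBS. Clinical signs were checked daily. Tissues were taken at disease peak, days 12–15 after immunization.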

Test [14] deals with Mus musculus. Nature of the test: Anti-inflammatory activity against C57BL/6 mouse model of MOG-induced autoimmune encephalomyelitis assessed as reduction in immune cell infiltration in to lumbar spinal cord at 100 uL of 20 uM solution administered ip starting from day 1 post immunization and measured 9 to 16 days post Mycobacterium tuberculosis H37Ra/MOG immunization by hematoxylin and eosin staining based microscopic method. Type of test: functional, organism-based. Put shortly:
as §3

The test system of test [15] is Mus musculus. The experiment in a line: Anti-inflammatory activity against C57BL/6 mouse model of MOG-induced autoimmune encephalomyelitis assessed as reduction in inflammatory foci in lumbar spinal cord at 100 uL of 20 uM solution administered ip starting from day 1 post immunization and measured 9 to 16 days post Mycobacterium tuberculosis H37Ra/MOG immunization by hematoxylin and eosin staining based microscopic method. It counts as functional, organism-based. Put shortly: as §3

In test [16] the test system is Mus musculus. Nature of the test: Anti-inflammatory activity against C57BL/6 mouse model of MOG-induced autoimmune encephalomyelitis assessed as reduction in TH17 cell population in lumbar spinal cord at 100 uL of 20 uM solution administered ip starting from day 1 post immunization and measured 9 to 16 days post Mycobacterium tuberculosis H37Ra/MOG immunization by immunofluorescence microscopic method. It counts as functional, organism-based. Put shortly: as §3

Test [17] concerns Mus musculus. The experiment in a line: Anti-inflammatory activity against C57BL/6 mouse model of MOG-induced autoimmune encephalomyelitis assessed as CD45-positive leukocytes at 100 uL of 20 uM solution administered ip starting from day 1 post immunization and measured 9 to 16 days post Mycobacterium tuberculosis H37Ra/MOG immunization by flow cytometry (reference value: 4.4%). Type of test: functional. Put shortly:
as §3

In [1], `O=C(Cc1ccc(Cl)c(Cl)c1)N1CCN(C(=O)COCCF)[C@H]2CCC[C@H](N3CCCC3)[C@H]21` (relative stereo) displayed an inhibition of 0%.

The molecule `CCCN1CCN(C(=O)Cc2ccc(Cl)c(Cl)c2)[C@@H]2[C@@H](N3CCCC3)CCC[C@@H]21` (racemic) came in with a Ki in [2] of 2.4 µM.

In test [2], `CCCCN1CCN(C(=O)Cc2ccc(Cl)c(Cl)c2)[C@@H]2[C@@H](N3CCCC3)CCC[C@@H]21` (racemic) displayed an inhibition constant (Ki) of 1.3 µM.

Molecule `O=C(Cc1ccc(Cl)c(Cl)c1)N1CCN(Cc2cn(CCF)nn2)[C@H]2CCC[C@H](N3CCCC3)[C@H]21` (racemic) registered an inhibition in [1] of 0%. The result with Dendritic cell [3], with T-cell [4], in the test with T-cell [5], with Dendritic cell [6], in the test with Dendritic cell [7] and in the test with T-cell [8] was Active. Further, the outcome in the test on T-cell [9], in the test on Dendritic cell [10], with Mus musculus [14], in the test on Mus musculus [15] and in the test with Mus musculus [16] was Active. Further, the Activity in the test with T-cell [11] is reported as 10.4%; in the test with T-cell [12] it was 14.8%; in the test on Mus musculus [17], 0.2%. The inhibition entry in the test with Mus musculus [13] is “Active”.

On to `O=C(Cc1ccc(Cl)c(Cl)c1)N1CCN(CCF)[C@H]2CCC[C@H](N3CCCC3)[C@H]21` (racemic), for which the inhibition in test [1] amounted to 3%.

In turn, `CN1CCN(C(=O)Cc2ccc(Cl)c(Cl)c2)[C@H]2[C@@H]1CCC[C@@H]2N1CCCC1` had an inhibition in test [1] of 4%.

Take `O=C(Cc1ccc(Cl)c(Cl)c1)N1CCN(Cc2ccc(F)cc2)[C@H]2CCC[C@H](N3CCCC3)[C@H]21` (racemic): the inhibition in test [1] came to 0%.

For `O=C(Cc1ccc(Cl)c(Cl)c1)N1CCN(CCCCF)[C@H]2CCC[C@H](N3CCCC3)[C@H]21` (racemic), the inhibition in test [1] was 8%.

In the case of `O=C(Cc1ccc(Cl)c(Cl)c1)N1CCN[C@H]2CCC[C@H](N3CCCC3)[C@H]21` (racemic), in test [1], the inhibition was found to be 5%. Further, the outcome with Dendritic cell [3] and in the test on T-cell [4] was inactive. The Activity in the test on T-cell [11] is 7.6%; in the test with T-cell [12] it was 25.6%; with Mus musculus [17] it was 0.5%. Besides, in the test on Mus musculus [13], the inhibition entry is “Active”. Also, the outcome with Mus musculus [14], in the test with Mus musculus [15] and in the test on Mus musculus [16] was Active.

In turn, `CC(C)(C)OC(=O)N1CCN(C(=O)Cc2ccc(Cl)c(Cl)c2)[C@@H]2[C@@H](N3CCCC3)CCC[C@@H]21` (racemic) came in with an inhibition in test [1] of 16%.

Turning to `CCN1CCN(C(=O)Cc2ccc(Cl)c(Cl)c2)[C@H]2[C@@H]1CCC[C@@H]2N1CCCC1` (relative stereo), the inhibition in [1] stood at 16%.

In turn, `COC(=O)N1CCN(C(=O)Cc2ccc(Cl)c(Cl)c2)[C@@H]2[C@@H](N3CCCC3)CCC[C@@H]21` (racemic) displayed an inhibition in test [1] of 8%.
